Test results published in ChEMBL document CHEMBL4196122, “Design, Synthesis, and Biological Evaluation of Allosteric Effectors That Enhance CO Release from Carboxyhemoglobin” (ACS Med Chem Lett, 2018).

Key:
[1] = target: T1, Hemoglobin HbA (Homo sapiens) (UniProt P69905+P68871); experiment: Binding affinity to hemoglobin (unknown origin) assessed as increase in release of carbon monooxide from carboxyhemoglobin by measuring half life of carboxyhemoglobin at 20:1 compound/Hb tetramer ratio incubated for 1 hr measured every 15 mins for 90 mins (reference value: 80 +/- 0.3 min); format: protein-complex assay
T1 sequence (P68871 2-147 partner limits assumed): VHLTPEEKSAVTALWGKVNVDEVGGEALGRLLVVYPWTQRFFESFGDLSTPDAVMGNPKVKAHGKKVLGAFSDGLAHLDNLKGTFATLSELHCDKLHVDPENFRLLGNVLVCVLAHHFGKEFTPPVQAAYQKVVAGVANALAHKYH
T1 sequence (P69905 2-142 limits assumed): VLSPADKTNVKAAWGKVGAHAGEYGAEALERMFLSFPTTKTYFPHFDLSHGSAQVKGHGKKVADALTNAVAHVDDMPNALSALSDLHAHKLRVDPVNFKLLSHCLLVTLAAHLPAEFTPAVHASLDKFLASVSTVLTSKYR

[2] = Aqueous solubility of the compound in DMSO/[…] solution at 2.5 mM; format: physicochemical; conditions: 2500 µM
In short: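 Compound made up at 2.5 mM in DPBS containing 1 vol% DMSO. Scored by visual inspection of the solution: "+" if no aggregates or crystals are seen, "-" if aggregates or crystals appear.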

[3] = target: T1, Hemoglobin HbA (Homo sapiens); experiment: Binding affinity to hemoglobin (unknown origin) assessed as increase in release of carbon monooxide from carboxyhemoglobin by measuring half life of carboxyhemoglobin at 5:1 compound/Hb tetramer ratio incubated for 1 hr measured every 15 mins for 90 mins (reference value: 80 +/- 0.3 min); format: protein-complex assay
[4] = Hemolytic activity against human RBC assessed as fraction of extracellular Hb level at 1 mM after 1 hr relative to total Hb level; format: ADME, cell-based, Erythrocyte; conditions: red blood cells (erythrocytes), read-out: Activity
In short: (§1)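 Human red blood cells (50 µM Hb) incubated with compound at 1 mM in 0.1 vol % DMSO. Read-out is extracellular Hb as a fraction of total Hb. "-" denotes less than 1% of total Hb released.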

[5] = target: T1, Hemoglobin HbA (Homo sapiens); experiment: Binding affinity to hemoglobin (unknown origin) assessed as partial oxygen pressure at which 50% of Hb is oxygenated (reference value: 17 +/- 0.3 mmHg); format: protein-complex assay
Erythrocyte = experiment: (§2) Hemolytic activity against human RBC assessed as increase in fraction of extracellular Hb level at 1 mM after 1 hr; format: ADME, cell-based; conditions: erythrocyte, 1 h, 1000 µM; in short: as §1
[6] = as §2; format: ADME, cell-based, Erythrocyte; conditions: red blood cells (erythrocytes), read-out: Activity; in short: as §1

With Cc1cc(C)cc(C(=O)N[C@H](Cc2ccc(-c3cnn(C)c3)cc2)C(=O)N[C@@H](Cc2c[nH]c3ccccc23)C(=O)O)c1 the T1/2 [1] was 1.15 h, the solubility [2] was “Soluble” and the T1/2 [3] was 1.23 h. It also gave a hemolysis at 1 h, 1000 µM [4] of less than 1%.

With Cc1cc(C)cc(C(=O)N[C@H](Cc2ccc(-c3c(CO)noc3C)cc2)C(=O)N[C@@H](Cc2c[nH]c3ccccc23)C(=O)O)c1 the T1/2 [1] was 1.08 h, the solubility [2] was “Soluble” and the T1/2 [3] was 1.17 h. The hemolysis at 1 h, 1000 µM [4] was less than 1%.

For Cc1cc(C)cc(C(=O)N(C)[C@H](Cc2ccccc2)C(=O)N[C@@H](Cc2c[nH]c3ccccc23)C(=O)O)c1, the T1/2 [1] was 1.08 h, the solubility [2] was “Insoluble” and the T1/2 [3] was 1.23 h. It also gave a hemolysis at 1 h, 1000 µM [4] of less than 1%.

With Cc1cc(C)cc(C(=O)N[C@H](Cc2ccc(-c3ccc(CN(C)C)o3)cc2)C(=O)N[C@@H](Cc2c[nH]c3ccccc23)C(=O)O)c1 the T1/2 [1] was 1.12 h, the solubility [2] was “Insoluble” and the T1/2 [3] was 1.2 h. It also gave a hemolysis at 1 h, 1000 µM [4] of less than 1%.

For Cc1cc(C)cc(C(=O)N[C@H](Cc2ccc(-c3ccccc3)cc2)C(=O)N[C@@H](Cc2c[nH]c3ccccc23)C(=O)O)c1, the T1/2 [1] was 1.07 h, the solubility [2] was “Insoluble” and the T1/2 [3] was 1.15 h. For the same compound, the hemolysis at 1 h, 1000 µM [4] was less than 1%.

With Cc1cc(C)cc(C(=O)N[C@H](Cc2ccc(-c3c(C(=O)O)noc3C)cc2)C(=O)N[C@@H](Cc2c[nH]c3ccccc23)C(=O)O)c1 the T1/2 [1] was 1.18 h, the solubility [2] was “Soluble” and the T1/2 [3] was 1.3 h. For the same compound, the hemolysis at 1 h, 1000 µM [4] was less than 1%.

With Cc1cc(C)cc(C(=O)N(C)[C@H](Cc2ccc(-c3ccccc3)cc2)C(=O)N[C@@H](Cc2c[nH]c3ccccc23)C(=O)O)c1 the Activity [5] was 19 mmHg, the solubility [2] was “Insoluble” and the Activity (Erythrocyte) was “Toxic”. It also gave a T1/2 [3] of 1.15 h.

In the case of Cc1cc(C)cc(C(=O)N[C@H](Cc2ccccc2)C(=O)N[C@@H](Cc2c[nH]c3ccccc23)C(=O)O)c1, the T1/2 [1] was 1.05 h, the solubility [2] was “Insoluble” and the hemolysis at 1 h, 1000 µM [4] was less than 1%.

For Cc1cc(C)cc(C(=O)N[C@H](Cc2ccc(-c3cncnc3)cc2)C(=O)N[C@@H](Cc2c[nH]c3ccccc23)C(=O)O)c1, the T1/2 [1] was 1.28 h, the solubility [2] was “Soluble” and the T1/2 [3] was 1.33 h. The hemolysis at 1 h, 1000 µM [4] was less than 1%.

With Cc1cc(C)cc(C(=O)N[C@H](Cc2ccc(-c3c(C)noc3C)cc2)C(=O)N[C@@H](Cc2c[nH]c3ccccc23)C(=O)O)c1 the T1/2 [1] was 0.95 h, the solubility [2] was “Insoluble” and the T1/2 [3] was 1.2 h. The hemolysis at 1 h, 1000 µM [4] was less than 1%.

In the case of Cc1cc(C)cc(C(=O)N[C@H](Cc2ccc(-c3ccco3)cc2)C(=O)N[C@@H](Cc2c[nH]c3ccccc23)C(=O)O)c1, the T1/2 [1] was 1 h, the solubility [2] was “Insoluble” and the hemolysis at 1 h, 1000 µM [6] was 1 to 2%. For the same compound, the T1/2 [3] was 1.18 h.
